Data on 7 molecules can be found in article PMC11830134 (BioImpacts : BI, 2023).

Where “and” joins values, the source holds several entries; their conditions need not be identical. Equal entries are not always repeated.

Data set [1] can be described thus: Ex-vivo skin permeation, Franz diffusion cells. The format is in vitro ADME, Sprague-Dawley rats. The note with it: for Residual drug in the donor phase / Flux / Permeated drug through the skin: rat skin, mean ± SD, n=3; for Residual drug in the donor phase: after 48h; for Flux / Permeated drug through the skin: saturated solution donor; for Flux: 37 °C; for Flux / Unrecovered/ trapped drug: 48h; for Permeated drug through the skin: over 48h; for Unrecovered/ trapped drug: total applied minus permeated and donor-recovered amounts. A digest of the protocol:
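Full-thickness abdominal skin from ~8-week male Sprague-Dawley rats (220-250 g), taken after isoflurane anaesthesia, mounted in upright Franz cells (2.0 cm2). Donor: peptide at saturated solubility, set from predicted logS. Receptor: 5 mL 10% (v/v) hydroethanolic solution, 37±0.5 °C, 300 rpm, 48 h. 1 mL sampled at 1-48 h with replacement, stored -20 °C, quantified by ESI-MS flow injection. Flux from permeated amount versus time.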

A short description of data set [2]: Surface tension and critical micelle concentration, Du Noüy ring method. Format: physicochemical. To be noted: aqueous, 25±0.5 °C; mean ± SD, n=3. A digest of the protocol:
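Aqueous solutions freshly made at twice the predicted solubility as starting concentration. Du Noüy platinum ring force tensiometer, 25±0.5 °C; ring fully immersed, then slowly lifted, and force at detachment converted to surface tension. Static-zone surface tension compared with deionized water. Triplicate measurements.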

Data set [3] is described as follows: Short-term stability of aqueous solutions. The format is physicochemical. To be noted: aqueous solutions at −20, 4, 25 and 37 °C, compared with fresh samples. A digest of the protocol: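 Test peptide aqueous solutions at set concentrations, held at −20, 4, 25 and 37 °C for 72 h. Then quantified by ESI triple-quad MS in flow-injection mode (direct infusion from autosampler). Expressed relative to fresh samples of the same initial concentration.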

For data set [4] the following is noted: equilibrium zone, water; cited from earlier work.
For data set [5] the following is noted: cited from earlier work.
For data set [6] the following is noted: cited from earlier work. This is another data set of the same source.

In the case of `CCCCCCCCCCCC(=O)N[C@@H](CCCCN)C(=O)N[C@H](C(=O)O)[C@@H](C)O` [Compound C12-KT], in data set [1], the “Residual drug in the donor phase” value is 21.49±7.454%; the Flux is on record as 0.016±0.006 µg/cm^2 /h; the “Permeated drug through the skin” value was 0.5% and 0.499±0.070%; the Unrecovered/ trapped drug entry is “≈78%”. In data set [2], this molecule came in with a CMC of 15.31 ± 0.05 mg/L. For the same molecule, in data set [3], the “stability range in the aqueous medium after 72 hours” value (“stability range” for short) is 96.2-101.8%.
On to `CCCCCCCCCCCCCCCC(=O)N[C@@H](CCCCN)C(=O)N[C@H](C(=O)O)[C@@H](C)O` [Compound C16-KT, reference compound], for which, in data set [1], the “Residual drug in the donor phase” value came out at 4.197±1.308%; the Flux is recorded as 0.001±0.000 µg/cm^2 /h; the “Permeated drug through the skin” value is 2.6% and 2.628±0.368%; the Unrecovered/ trapped drug entry was “≈93%”. This molecule also yielded a CMC in data set [2] of 1.89 ± 0.44 mg/L. In addition, the “stability range” value in data set [3] is recorded as 93.2-104.2%.
In the case of `C[C@@H](O)[C@H](NC(=O)[C@@H](N)CCCCN)C(=O)O` [KT, lysine-threonine, reference compound], in data set [1], the “Residual drug in the donor phase” value was 97.7% and 97.73±1.688%; the Flux stood at 0.003±0.000 µg/cm^2 /h; the “Permeated drug through the skin” value was 0.004% and 0.004±0.001%. In addition, the “stability range” value in data set [3] was 99.7-100.3%.
Take `CCCCCCCCCC(=O)N[C@@H](CCCCN)C(=O)N[C@H](C(=O)O)[C@@H](C)O` [Compound C10-KT]: in data set [1], the “Residual drug in the donor phase” value came to 55.23±3.377%; the Flux came out at 0.032±0.009 µg/cm^2 /h; the “Permeated drug through the skin” value was 2.3% and 2.314±1.087%; the Unrecovered/ trapped drug entry is “≈42%”. This molecule also registered a CMC in data set [2] of 42.24 ± 0.06 mg/L. Besides, in data set [3], the “stability range” value was 96.6-103.7%.
In the case of Pal-KTTKS, the experimental surface tension in data set [4] is 50.3±0.40 mN/m. The log partition coefficient (logP) in data set [5] is given as 3.72. In addition, the “accumulation in the epidermis” value in data set [6] was 48%.
As for “lysine-threonine-threonine-lysine-serine [KTTKS]”, the experimental surface tension in data set [4] is recorded as 69.00±2.7 mN/m. For the same molecule, the log partition coefficient (logP) in data set [5] is recorded as -3.54.
With `CCCCCCCC(=O)N[C@@H](CCCCN)C(=O)N[C@H](C(=O)O)[C@@H](C)O` [Compound C8-KT], in data set [1], the “Residual drug in the donor phase” value was found to be 21.29±3.851%; the Flux is 1.084±0.085 µg/cm^2 /h; the “Permeated drug through the skin” value was 33.2% and 33.24±9.562%; the Unrecovered/ trapped drug entry is listed as “≈ 34%”. The same molecule showed a CMC in data set [2] of 194.95 ± 0.05 mg/L. In data set [3], the “stability range” value is recorded as 98.9-101.6%.
